By inhibition is commonly meant the share of the control response that was lost under treatment.

These results are taken from ChEMBL document CHEMBL3046621, “Fungicidal sesquiterpene dialdehyde cinnamates from Pseudowintera axillaris” (2006).

Assay type in all cases: functional
The test system of test [1] is Puccinia graminis f. tritici. Nature of the test: Antifungal activity against Puccinia graminis f. tritici assessed as inhibition of wheat stem rust disease on wheat cultivar Yuma at 100 ppm measured 24 hr post fungal inoculation relative to untreated control. The procedure, abridged:
(§1)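 Whole-plant protectant test: pure compounds in acetone, serially diluted in acetone to 6.25, 25 or 100 ppm and applied to plants.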

In test [2] the test system is Parastagonospora nodorum. Briefly: Antifungal activity against Phaeosphaeria nodorum assessed as inhibition of glume blotch disease on wheat cultivar Yuma plants at 25 ppm measured 24 hr post fungal inoculation relative to untreated control. The procedure, abridged: as §1
For test [3], the system named is Phytophthora infestans. Briefly: Antifungal activity against Phytophthora infestans assessed as inhibition of late tomato blight disease on tomato cultivar Rutgers plants at 100 ppm measured 24 hr post fungal inoculation relative to untreated control. The procedure, abridged:
as §1

The test system of test [4] is Puccinia graminis f. tritici. Briefly: Antifungal activity against Puccinia graminis f. tritici assessed as inhibition of wheat stem rust disease on wheat cultivar Yuma at 6.25 ppm measured 96 hr post fungal inoculation relative to untreated control. The procedure, abridged: as §1
In test [5] the test system is Zymoseptoria tritici. Nature of the test: Antifungal activity against Zymoseptoria tritici assessed as inhibition of wheat leaf spot disease on wheat cultivar Yuma at 25 ppm measured 24 hr post fungal inoculation relative to untreated control. The procedure, abridged: as §1
Test [6] relates to Plasmopara viticola. Nature of the test: Antifungal activity against Plasmopara viticola assessed as inhibition of grape downy mildew disease on vines cultivar Carignane plants at 100 ppm measured 96 hr post fungal inoculation relative to untreated control. Put shortly: as §1
Test [7] has as its system Plasmopara viticola. Briefly: Antifungal activity against Plasmopara viticola assessed as inhibition of grape downy mildew disease on vines cultivar Carignane plants at 6.25 ppm measured 24 hr post fungal inoculation relative to untreated control. The procedure, abridged: as §1
The subject of test [8] is Puccinia graminis f. tritici. Nature of the test: Antifungal activity against Puccinia graminis f. tritici assessed as inhibition of wheat stem rust disease on wheat cultivar Yuma at 25 ppm measured 24 hr post fungal inoculation relative to untreated control. Put shortly:
as §1

The test system of test [9] is Phytophthora infestans. Nature of the test: Antifungal activity against Phytophthora infestans assessed as inhibition of late tomato blight disease on tomato cultivar Rutgers plants at 25 ppm measured 24 hr post fungal inoculation relative to untreated control. The procedure, abridged: as §1
The subject of test [10] is Phytophthora infestans. Nature of the test: Antifungal activity against Phytophthora infestans assessed as inhibition of late tomato blight disease on tomato cultivar Rutgers plants at 25 ppm measured 96 hr post fungal inoculation relative to untreated control. Put shortly: as §1
Test [11] relates to Puccinia graminis f. tritici. Nature of the test: Antifungal activity against Puccinia graminis f. tritici assessed as inhibition of wheat stem rust disease on wheat cultivar Yuma at 25 ppm measured 96 hr post fungal inoculation relative to untreated control. The procedure, abridged:
as §1

Test [12] relates to Phytophthora infestans. Nature of the test: Antifungal activity against Phytophthora infestans assessed as inhibition of late tomato blight disease on tomato cultivar Rutgers plants at 100 ppm measured 96 hr post fungal inoculation relative to untreated control. Put shortly: as §1
Test [13] relates to Plasmopara viticola. Briefly: Antifungal activity against Plasmopara viticola assessed as inhibition of grape downy mildew disease on vines cultivar Carignane plants at 6.25 ppm measured 96 hr post fungal inoculation relative to untreated control. Put shortly: as §1
Test [14] concerns Phytophthora infestans. Nature of the test: Antifungal activity against Phytophthora infestans assessed as inhibition of late tomato blight disease on tomato cultivar Rutgers plants at 6.25 ppm measured 24 hr post fungal inoculation relative to untreated control. Put shortly:
as §1

Test [15] has as its system Puccinia graminis f. tritici. Briefly: Antifungal activity against Puccinia graminis f. tritici assessed as inhibition of wheat stem rust disease on wheat cultivar Yuma at 6.25 ppm measured 24 hr post fungal inoculation relative to untreated control. The procedure, abridged: as §1
Test [16] concerns Phytophthora infestans. Briefly: Antifungal activity against Phytophthora infestans assessed as inhibition of late tomato blight disease on tomato cultivar Rutgers plants at 6.25 ppm measured 96 hr post fungal inoculation relative to untreated control. The procedure, abridged:
as §1

For test [17], the system named is Parastagonospora nodorum. Nature of the test: Antifungal activity against Phaeosphaeria nodorum assessed as inhibition of glume blotch disease on wheat cultivar Yuma plants at 6.25 ppm measured 24 hr post fungal inoculation relative to untreated control. The procedure, abridged: as §1
The subject of test [18] is Plasmopara viticola. Nature of the test: Antifungal activity against Plasmopara viticola assessed as inhibition of grape downy mildew disease on vines cultivar Carignane plants at 25 ppm measured 24 hr post fungal inoculation relative to untreated control. Put shortly:
as §1

In test [19] the test system is Parastagonospora nodorum. Briefly: Antifungal activity against Phaeosphaeria nodorum assessed as inhibition of glume blotch disease on wheat cultivar Yuma plants at 100 ppm measured 24 hr post fungal inoculation relative to untreated control. Put shortly: as §1
In test [20] the test system is Zymoseptoria tritici. Briefly: Antifungal activity against Zymoseptoria tritici assessed as inhibition of wheat leaf spot disease on wheat cultivar Yuma at 6.25 ppm measured 24 hr post fungal inoculation relative to untreated control. The procedure, abridged:
as §1

The subject of test [21] is Zymoseptoria tritici. Nature of the test: Antifungal activity against Zymoseptoria tritici assessed as inhibition of wheat leaf spot disease on wheat cultivar Yuma at 100 ppm measured 24 hr post fungal inoculation relative to untreated control. Put shortly:
as §1

Test [22] has as its system Plasmopara viticola. Briefly: Antifungal activity against Plasmopara viticola assessed as inhibition of grape downy mildew disease on vines cultivar Carignane plants at 25 ppm measured 96 hr post fungal inoculation relative to untreated control. Put shortly: as §1
In test [23] the test system is Plasmopara viticola. Nature of the test: Antifungal activity against Plasmopara viticola assessed as inhibition of grape downy mildew disease on vines cultivar Carignane plants at 100 ppm measured 24 hr post fungal inoculation relative to untreated control. The procedure, abridged:
as §1

Test [24] has as its system Puccinia graminis f. tritici. Briefly: Antifungal activity against Puccinia graminis f. tritici assessed as inhibition of wheat stem rust disease on wheat cultivar Yuma at 100 ppm measured 96 hr post fungal inoculation relative to untreated control. The procedure, abridged:
as §1

Test [25] concerns Parastagonospora nodorum. Briefly: Antifungal activity against Phaeosphaeria nodorum assessed as inhibition of glume blotch disease on wheat cultivar Yuma plants at 100 ppm measured 96 hr post fungal inoculation relative to untreated control. Put shortly: as §1
The subject of test [26] is Parastagonospora nodorum. Briefly: Antifungal activity against Phaeosphaeria nodorum assessed as inhibition of glume blotch disease on wheat cultivar Yuma plants at 25 ppm measured 96 hr post fungal inoculation relative to untreated control. Put shortly:
as §1

As for `C=C1[C@@H]2[C@H](O)C=C(C=O)[C@H](C=O)[C@@]2(C)[C@H](OC(=O)/C=C/c2ccccc2)C[C@@H]1C`, the inhibition at 100 ppm was determined as 77% in test [1]; 100% in [3]; 86% in test [6]; 3% in test [12]; 73% in test [19]; 0% in [21]. The inhibition at 100 ppm in test [23] was found to be 76%; in test [24], 61%. Besides, the inhibition at 25 ppm in [2] was 0%; in [5], 0%; in [8], 8%; in test [9] it was 82%; in test [10], 7%; in [11], 4%. Further, the inhibition at 25 ppm in [18] turned out to be 28%; in [22], 0%. Also, the inhibition at 6.25 ppm in test [4] came out at 0%; in test [7], 0%; in test [13] it was 0%; in [14] it was 72%; in [15], 0%; in test [16], 0%. Further, the inhibition at 6.25 ppm in test [17] and in test [20] was 0% each time.

In the case of `C=C1[C@@H](C)C[C@@H](OC(=O)/C=C/c2ccccc2)[C@]2(C)[C@@H](C=O)C(C=O)=CC[C@@H]12` [Paxidal], the inhibition at 100 ppm in test [1] came out at 0%; in test [3] it was 69%; in [6], 0%; in [12], 9%; in [19], 17%; in test [21], 7%. Moreover, the inhibition at 100 ppm in [23] was found to be 51%; in [25] it was 18%. In addition, the inhibition at 25 ppm in test [2] is 0%; in [5], 0%; in test [8] it was 0%; in test [9] it was 57%; in test [10], 18%; in test [18], 23%. Further, the inhibition at 25 ppm in [22] and in test [26] was 0% each time.
